According to ChEMBL document CHEMBL1156992, “Identification and hit-to-lead exploration of a novel series of histamine H4 receptor inverse agonists” (Bioorg Med Chem Lett, 2010):

Assays:
[1] = Metabolic stability in rat microsomes assessed as drug remaining after 10 mins; format: ADME, Microsome; details: for remaining at 10 min: read-out: Stability
How it was run: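 Compound incubated with rat liver microsomes. Parent remaining measured after 10 min, expressed as percent.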

Histamine H4 receptor [2] = molecular target: T1, Histamine H4 receptor (Homo sapiens, UniProt Q9H3N8); test: Displacement of [3H]histamine dihydrochloride from human histamine H4 receptor after 2.5 hrs by scintillation proximity assay
How it was run: (§1)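 Human H4 receptor-expressing membranes (25 µg) incubated with 20 nM [³H]-histamine dihydrochloride and SPA beads. Buffer: 50 mM Tris pH 7.5, 5 mM EDTA, 0.5% BSA, 1% DMSO. Incubation 2.5 h at room temperature. Non-specific binding taken with excess histamine. Scintillation counting. IC50 from a 6-point semi-log dose-response, duplicate wells.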

Histamine H4 receptor [3] = molecular target: T1, Histamine H4 receptor; test: Inverse agonist activity at human histamine H4 receptor assessed as inhibition of [35S]GTPgammaS binding after 15 mins by scintillation proximity assay relative to control; format: functional; parameters: concentration or dose not given beside the values
Histamine H4 receptor [4] = molecular target: T1, Histamine H4 receptor; test: Inverse agonist activity at human histamine H4 receptor assessed as inhibition of [35S]GTPgammaS binding after 15 mins by scintillation proximity assay; format: functional
[5] = Half life in rat microsomes; format: ADME, Microsome
Histamine H4 receptor [6] = molecular target: T1, Histamine H4 receptor; test: Displacement of [3H]histamine human recombinant histamine H4 receptor; how it was run: as §1
[7] = Volume of distribution in dog; format: ADME, organism-based, Canis lupus familiaris; details: in vivo
[8] = Oral bioavailability in rat at 5 mg/kg; format: ADME, organism-based; details: in vivo
How it was run: (§2)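 Rat pharmacokinetic study with oral dosing at 5 mg/kg.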

[9] = Clearance in rat at 5 mg/kg, po; format: ADME, organism-based; parameters: dose 5 mg/kg, route oral; details: in vivo; how it was run: as §2
Histamine H3 receptor = Histamine H3 receptor (Homo sapiens, UniProt Q9Y5N1); test: Binding affinity to histamine H3 receptor
[10] = Clearance in Cynomolgus monkey; format: ADME, organism-based, Macaca fascicularis; details: in vivo
[11] = Oral bioavailability in Cynomolgus monkey; format: ADME, organism-based, Macaca fascicularis; details: in vivo
[12] = Volume of distribution in Cynomolgus monkey; format: ADME, organism-based, Macaca fascicularis; details: in vivo
[13] = Oral bioavailability in dog; format: ADME, organism-based, Canis lupus familiaris; details: in vivo
[14] = Clearance in dog; format: ADME, organism-based, Canis lupus familiaris; details: in vivo
Histamine H1 receptor = Histamine H1 receptor (Homo sapiens, UniProt P35367); test: Binding affinity to histamine H1 receptor
Histamine H2 receptor = Histamine H2 receptor (Homo sapiens, UniProt P25021); test: Binding affinity to histamine H2 receptor
Rattus norvegicus = test: Volume of distribution in rat at 5 mg/kg, po; format: ADME, organism-based; parameters: dose 5 mg/kg, route oral; details: in vivo; how it was run: as §2
CYP1A2 = molecular target: T2, CYP1A2 (Homo sapiens, UniProt P05177); test: Inhibition of CYP1A2 at 1 uM; format: ADME
T2 sequence (P05177 whole entry): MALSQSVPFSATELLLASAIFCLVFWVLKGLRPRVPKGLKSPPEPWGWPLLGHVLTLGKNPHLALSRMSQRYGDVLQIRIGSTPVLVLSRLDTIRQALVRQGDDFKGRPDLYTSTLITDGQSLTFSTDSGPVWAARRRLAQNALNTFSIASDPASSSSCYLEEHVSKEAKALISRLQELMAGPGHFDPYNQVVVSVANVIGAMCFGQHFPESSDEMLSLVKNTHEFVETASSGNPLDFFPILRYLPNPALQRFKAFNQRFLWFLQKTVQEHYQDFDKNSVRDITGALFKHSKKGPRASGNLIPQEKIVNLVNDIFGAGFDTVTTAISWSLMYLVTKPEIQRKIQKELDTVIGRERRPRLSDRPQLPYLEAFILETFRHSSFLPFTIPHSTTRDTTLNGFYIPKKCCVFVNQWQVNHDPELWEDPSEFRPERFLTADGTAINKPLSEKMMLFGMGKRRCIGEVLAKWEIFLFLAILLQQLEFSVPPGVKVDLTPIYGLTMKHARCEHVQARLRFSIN
How it was run: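 CYP1A2 inhibition tested at 1 µM. Percent inhibition reported.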

Sequence of Histamine H1 receptor (P35367 whole entry): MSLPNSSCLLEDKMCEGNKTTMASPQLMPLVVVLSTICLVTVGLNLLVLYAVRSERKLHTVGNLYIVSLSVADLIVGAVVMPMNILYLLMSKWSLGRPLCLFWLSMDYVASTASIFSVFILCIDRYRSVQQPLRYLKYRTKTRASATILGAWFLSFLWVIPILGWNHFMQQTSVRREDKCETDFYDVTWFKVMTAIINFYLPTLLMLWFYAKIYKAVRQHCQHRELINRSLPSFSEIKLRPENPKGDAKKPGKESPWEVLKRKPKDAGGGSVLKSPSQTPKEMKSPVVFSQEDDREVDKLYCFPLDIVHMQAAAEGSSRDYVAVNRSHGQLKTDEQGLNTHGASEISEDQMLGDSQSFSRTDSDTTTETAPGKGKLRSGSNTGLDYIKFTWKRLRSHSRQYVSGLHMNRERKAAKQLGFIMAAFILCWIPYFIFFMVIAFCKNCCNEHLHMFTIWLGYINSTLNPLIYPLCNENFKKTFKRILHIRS
Sequence of Histamine H3 receptor (Q9Y5N1 whole entry): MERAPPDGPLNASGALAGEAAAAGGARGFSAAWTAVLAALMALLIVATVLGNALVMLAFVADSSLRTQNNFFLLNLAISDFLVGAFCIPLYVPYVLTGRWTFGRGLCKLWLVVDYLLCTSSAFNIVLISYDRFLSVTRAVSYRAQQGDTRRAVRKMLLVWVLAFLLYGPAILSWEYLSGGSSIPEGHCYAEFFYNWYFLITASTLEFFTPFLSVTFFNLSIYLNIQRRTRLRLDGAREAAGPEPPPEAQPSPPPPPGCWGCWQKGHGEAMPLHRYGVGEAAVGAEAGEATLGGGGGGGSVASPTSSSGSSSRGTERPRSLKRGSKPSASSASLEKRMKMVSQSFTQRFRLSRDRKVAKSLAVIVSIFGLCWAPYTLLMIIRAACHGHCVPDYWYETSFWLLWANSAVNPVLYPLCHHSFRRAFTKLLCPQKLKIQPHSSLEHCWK
Sequence of Histamine H2 receptor (P25021 whole entry): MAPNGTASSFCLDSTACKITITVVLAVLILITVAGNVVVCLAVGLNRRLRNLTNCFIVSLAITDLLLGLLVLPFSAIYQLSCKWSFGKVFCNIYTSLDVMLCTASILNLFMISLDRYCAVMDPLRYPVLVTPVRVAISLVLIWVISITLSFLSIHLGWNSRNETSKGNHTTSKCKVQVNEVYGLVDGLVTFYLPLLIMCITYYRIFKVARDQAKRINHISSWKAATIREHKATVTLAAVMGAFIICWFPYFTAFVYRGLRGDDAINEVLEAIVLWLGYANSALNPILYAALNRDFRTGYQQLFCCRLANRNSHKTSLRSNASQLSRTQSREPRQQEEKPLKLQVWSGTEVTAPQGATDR

| remaining at 10 min [1] [%] | IC50 (Histamine H4 receptor [2]) [nM] | Structure (SMILES) | also measured |
| --- | --- | --- | --- |
| 80 | > 30000 | CNC1CCN(c2ncnc3c2oc2ccc(C(=O)O)cc23)C1 (stereo not drawn) | – |
| 18 | 21000 | CN(C)C1CCN(c2ncnc3c2oc2ccc(Cl)cc23)C1 (stereo not drawn) | – |
| – | > 10000 | CNC1CCCN(c2ncnc3c2oc2ccc(Cl)cc23)C1 (stereo not drawn) | – |
| 95 | 1600 | CNC1CCN(c2nc(C)nc3c2oc2ccc(Cl)cc23)C1 (stereo not drawn) | – |
| 103 | 285 | CN[C@H]1CCN(c2ncnc3c2oc2ccc(Cl)cc23)C1 | inhibition (Histamine H4 receptor [3]): 122%; IC50 (Histamine H4 receptor [4]): 292 nM; half-life [5]: 73 min |
| 68 | 13 | CN[C@H]1CCN(c2nc(N)nc3c2oc2ccc(Cl)cc23)C1 | IC50 (Histamine H4 receptor [4]): 4 nM; half-life [5]: 21 min |
| 107 | 126 | NC1CCN(c2ncnc3c2oc2ccc(Cl)cc23)C1 (stereo not drawn) | – |
| 89 | 87 | CNC1CN(c2ncnc3c2oc2ccc(Cl)cc23)C1 | inhibition (Histamine H4 receptor [3]): 149%; IC50 (Histamine H4 receptor [4]): 76 nM |
| 59 | 30 | CN[C@@H]1CCN(c2ncnc3c2oc2ccc(C(F)(F)F)cc23)C1 | – |
| 95 | 6200 | CNC1CCN(c2ncnc3c2oc2ccc(C#N)cc23)C1 (stereo not drawn) | – |
| – | 171 | CN[C@@H]1CCN(c2ncnc3c2oc2cc(Cl)ccc23)C1 | – |
| – | > 10000 | CNC1CCN(c2ncnc3c2oc2ccc(Cl)cc23)CC1 | – |
| 80 | 95 | CNC1CCN(c2ncnc3c2oc2ccc(Cl)cc23)C1 (stereo not drawn) | – |
| – | 33 | CN[C@@H]1CCN(c2ncnc3c2oc2ccc(Cl)cc23)C1 | Stability ([1]; 10 min): 92%; IC50 (Histamine H4 receptor [4]): 41 nM; t1/2 [5]: 19 min |
| 74 | 86 | CN[C@@H]1CCN(c2ncnc3c2oc2ccc(C)cc23)C1 | – |
| 62 | 1 | CN[C@@H]1CCN(c2nc(N)nc3c2oc2ccc(Cl)cc23)C1 | Vd [7]: 26 L/kg; bioavailability [8]: 5%; CL/F [9]: 117 mL/min/kg; IC50 (Histamine H3 receptor): 5800 nM; clearance [10]: 62 mL/min/kg; bioavailability [11]: 99%; Vd [12]: 25 L/kg; bioavailability [13]: 36%; clearance [14]: 52 mL/min/kg; inhibition (Histamine H4 receptor [3]): 138%; IC50 (Histamine H1 receptor): > 30000 nM; IC50 (Histamine H2 receptor): > 30000 nM; IC50 (Histamine H4 receptor [4]): 3 nM; Vd (Rattus norvegicus): 71 L/kg; half-life [5]: 13 min; inhibition at 1 µM (CYP1A2): 45% |
| – | 14200 | CN[C@@H]1CCN(c2nc(C(F)(F)F)nc3c2oc2ccc(Cl)cc23)C1 | – |
| 0 | 37 | Cc1nc(N2CCN(C)CC2)c2oc3ccc(Cl)cc3c2n1 | – |
| 83 | 1000 | CN1CCN(c2nc(O)nc3c2oc2ccc(Cl)cc23)CC1 | – |
| – | > 10000 | CCNC1CCN(c2ncnc3c2oc2ccc(Cl)cc23)C1 (stereo not drawn) | – |

The remaining lines, values behind:

| Structure (SMILES) | remaining at 10 min [1] [%] | IC50 (Histamine H4 receptor [2]) [nM] | also measured |
| --- | --- | --- | --- |
| Clc1ccc2oc3c(N4CCN5CCCC5C4)ncnc3c2c1 (stereo not drawn) | 0 | 236 | – |
| Clc1ccc2oc3c(N4CC5CCCNC5C4)ncnc3c2c1 (stereo not drawn) | – | 1400 | – |
| COc1nc(N2CCN(C)CC2)c2oc3ccc(Cl)cc3c2n1 | 13 | 90 | – |
| CC1CN(c2ncnc3c2oc2ccc(Cl)cc23)CCN1C (stereo not drawn) | 1 | 1900 | – |
| CN1C[C@@H]2C[C@H]1CN2c1ncnc2c1oc1ccc(Cl)cc12 | 75 | 111 | inhibition (Histamine H4 receptor [3]): 105%; IC50 (Histamine H4 receptor [4]): 70 nM |
| CN1CCN(c2nc(C(F)(F)F)nc3c2oc2ccc(Cl)cc23)CC1 | 7 | 83 | inhibition (Histamine H4 receptor [3]): 100%; IC50 (Histamine H4 receptor [4]): 39 nM |
| CN1CCN(c2nc(-c3ccccc3)nc3c2oc2ccc(Cl)cc23)CC1 | 40 | > 30000 | – |
| CNC1CCN(c2ncnc3c2oc2ccc(-c4ccccc4)cc23)C1 (stereo not drawn) | 97 | > 10000 | – |
| CNC(=O)c1ccc2oc3c(N4CCC(NC)C4)ncnc3c2c1 (stereo not drawn) | – | > 30000 | – |
| CC1CN(c2ncnc3c2oc2ccc(Cl)cc23)CC(C)N1C (stereo not drawn) | – | 10000 | – |
| CN1CCN(c2ncnc3c2oc2ccc(Cl)cc23)CC1 | 1 | 19 | IC50 (Histamine H4 receptor [6]): 19 nM |
| CN1CCN(c2nc(C(=O)O)nc3c2oc2ccc(Cl)cc23)CC1 | 106 | > 10000 | – |
| CNC1(C)CCN(c2ncnc3c2oc2ccc(Cl)cc23)C1 (stereo not drawn) | – | 1400 | – |
| CN1CCN(c2nc(C3CC3)nc3c2oc2ccc(Cl)cc23)CC1 | 8 | 310 | – |
| CN1CC2CCC1CN2c1ncnc2c1oc1ccc(Cl)cc12 (stereo not drawn) | 66 | 169 | – |
| CN1C2CCC1CN(c1ncnc3c1oc1ccc(Cl)cc13)C2 | 62 | 440 | – |
